According to ChEMBL document CHEMBL3228024, “Prodrug analogues of the antitumor alkaloid camptothecin” (1979):
Calls of active or inactive are those of the source. The rule behind the calls is not given here.

Columns and labels:
L1210 [1] = assay: Antitumor activity against mouse L1210 cells allografted in mouse assessed as increase in mouse survival time at 11.1 mg/kg, iv for 4 to 9 days relative to control; assay type: functional
Method in brief: (§1)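 Run under NCI protocols 3LE21 (L1210) and 3PS31 (P388) in mice, six mice per test group. Drug was injected daily for 9 days, with 20–30 uninjected control animals. Mean or median survival time of the treated group was divided by that of controls and multiplied by 100, then reported as percentage increase in life span.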

L1210 [2] = assay: Antitumor activity against mouse L1210 cells allografted in mouse assessed as increase in mouse survival time at 3.7 mg/kg, iv for 4 to 9 days relative to control; assay type: functional; method in brief: as §1
P388 [3] = assay: Antitumor activity against mouse P388 cells allografted in mouse assessed as increase in mouse survival time at 0.4 mg/kg, iv for 4 to 9 days relative to control; assay type: functional; method in brief: as §1
HeLa = assay: Antitumor activity against human HeLa cells assessed as inhibition of radioactive thymidine incorporation into acid-insoluble material by DNA sedimentation assay; assay type: functional, cell-based
P388 [4] = assay: Antitumor activity against mouse P388 cells allografted in mouse assessed as increase in mouse survival time at 11.1 mg/kg, iv for 4 to 9 days relative to control; assay type: functional; method in brief: as §1
P388 [5] = assay: Antitumor activity against mouse P388 cells allografted in mouse assessed as increase in mouse survival time at 3.7 mg/kg, iv for 4 to 9 days relative to control; assay type: functional; method in brief: as §1
P388 [6] = assay: Antitumor activity against mouse P388 cells allografted in mouse assessed as increase in mouse survival time at 1.2 mg/kg, iv for 4 to 9 days relative to control; assay type: functional; method in brief: as §1
L1210 [7] = assay: Antitumor activity against mouse L1210 cells allografted in mouse assessed as increase in mouse survival time at 1.2 mg/kg, iv for 4 to 9 days relative to control; assay type: functional; method in brief: as §1
L1210 [8] = assay: Antitumor activity against mouse L1210 cells allografted in mouse assessed as increase in mouse survival time at 0.4 mg/kg, iv for 4 to 9 days relative to control; assay type: functional; method in brief: as §1
L1210 [9] = assay: Cytotoxicity against mouse L1210 cells; assay type: functional
[10] = Cytotoxicity against human 9KB cells relative to camptothecin; assay type: functional
L1210 [11] = assay: Antitumor activity against mouse L1210 cells allografted in mouse assessed as increase in mouse survival time at 5.1 mg/kg, iv for 4 to 9 days relative to control; assay type: functional; method in brief: as §1
P388 [12] = assay: Antitumor activity against mouse P388 cells allografted in mouse assessed as increase in mouse survival time at 5.1 mg/kg, iv for 4 to 9 days relative to control; assay type: functional; method in brief: as §1
P388 [13] = assay: Cytotoxicity against mouse P388 cells; assay type: functional
L1210 [14] = assay: Antitumor activity against mouse L1210 cells allografted in mouse assessed as increase in mouse survival time at 18.9 mg/kg, iv for 4 to 9 days relative to control; assay type: functional; method in brief: as §1
[15] = Cytotoxicity against human 9KB cells; assay type: functional
L1210 [16] = assay: Cytotoxicity against mouse L1210 cells relative to camptothecin; assay type: functional
L1210 [17] = assay: Antitumor activity against mouse L1210 cells allografted in mouse assessed as increase in mouse survival time at 62.5 mg/kg, iv for 4 to 9 days relative to control; assay type: functional; method in brief: as §1
P388 [18] = assay: Antitumor activity against mouse P388 cells allografted in mouse assessed as increase in mouse survival time at 18.9 mg/kg, iv for 4 to 9 days relative to control; assay type: functional; method in brief: as §1
P388 [19] = assay: Cytotoxicity against mouse P388 cells relative to camptothecin; assay type: functional
P388 [20] = assay: Antitumor activity against mouse P388 cells allografted in mouse assessed as increase in mouse survival time at 62.5 mg/kg, iv for 4 to 9 days relative to control; assay type: functional
Method in brief: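 Mice bearing P388 leukemia (NCI protocol 3PS31), six mice per test, drug injected daily for 9 days (in some tests for only 6 days). Controls were 20–30 animals receiving no injection. Activity was expressed as mean/median survival time of the test group divided by that of the control group ×100.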

P388 [21] = assay: Antitumor activity against mouse P388 cells allografted in mouse assessed as increase in mouse survival time at 6.4 mg/kg, iv for 4 to 9 days relative to control; assay type: functional; method in brief: as §1
P388 [22] = assay: Antitumor activity against mouse P388 cells allografted in mouse assessed as increase in mouse survival time at 23 mg/kg, iv for 4 to 9 days relative to control; assay type: functional; method in brief: as §1
P388 [23] = assay: Antitumor activity against mouse P388 cells allografted in mouse assessed as increase in mouse survival time at 45 mg/kg, iv for 4 to 9 days relative to control; assay type: functional; method in brief: as §1

Compound `CC[C@@](O)(C(=O)[O-])c1cc2n(c(=O)c1CO)Cc1cc3ccccc3nc1-2.[Na+]` has a T/C (L1210 [1]) of 74%, a T/C (L1210 [2]) of 114% and a T/C (P388 [3]) of 139%. For the same compound, the inhibition (HeLa) was “Active”, the T/C (P388 [4]) was 67% and the T/C (P388 [5]) was 85%. It also gave a T/C (P388 [6]) of 168%, a T/C (L1210 [7]) of 147% and a T/C (L1210 [8]) of 116%.

With `CC[C@@](O)(C(=O)NC(C)C)c1cc2n(c(=O)c1CN1CCCC1)Cc1cc3ccccc3nc1-2` the ED50 (L1210 [9]) was 6.5 ×10⁻⁵ umol/ml, the Activity [10] was 7.8% and the T/C (L1210 [11]) was 109%. For the same compound, the T/C (P388 [12]) was 111%, the ED50 (P388 [13]) was 1.1 ×10⁻⁴ umol/ml and the T/C (L1210 [14]) was 101%. It also gave an ED50 [15] of 2.2 ×10⁻⁵ umol/ml, an Activity (L1210 [16]) of 23% and a T/C (L1210 [17]) of 113%. The T/C (P388 [18]) was 126% and the Activity (P388 [19]) was 0.13%.

`CC[C@@](O)(C(=O)NC(C)C)c1cc2n(c(=O)c1CN1CCCC1)Cc1cc3ccccc3nc1-2.Cl` showed a T/C (P388 [20]) of 125%.

Work on `CC[C@@](O)(C(=O)NC(C)C)c1cc2n(c(=O)c1Cn1ccnc1)Cc1cc3ccccc3nc1-2` yielded a T/C (P388 [21]) of 105%, a T/C (P388 [22]) of 89% and a T/C (P388 [23]) of 92%.
